Consider one molecule from ChEMBL document CHEMBL4304743, “Discovery of ( E)- N1-(3-Fluorophenyl)- N3-(3-(2-(pyridin-2-yl)vinyl)-1 H-indazol-6-yl)malonamide (CHMFL-KIT-033) as a Novel c-KIT T670I Mutant Selective Kinase Inhibitor for Gastrointestinal Stromal Tumors (GISTs)” (J Med Chem, 2019).

The source made the active and inactive calls. The calls are words filed in the database; no cut-off is given here. Bounds are passed on as bounds.

One assay relates to GIST882. The experiment in a line: Antiproliferative activity against human GIST882 cells harboring c-KIT K642E mutant incubated for 72 hrs by CCK8 assay. It is filed as functional. The conditions noted are these: GIST882, 72 h. In a few lines:
(§1)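 Adherent GIST cells seeded at 1.5-5 × 10^4 cells/mL and left overnight at 37 °C, 5% CO2. Medium then replaced with medium holding serial compound dilutions; 72 h incubation. Viability by CCK-8, absorbance at 450 nm, normalized to DMSO control; GI50 from dose-response fit.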

In assay [1] the test system is Mast/stem cell growth factor receptor Kit (Homo sapiens), P10721 [UNDEFINED MUTATION]. The conditions noted are these: 1 uM.
Assay [2] relates to Mast/stem cell growth factor receptor Kit (Homo sapiens), P10721 [V559A]. In words: Inhibition of TEL fused c-KIT V559A mutant (unknown origin) transfected in mouse BAF3 cells assessed as growth inhibition after 72 hrs by CCK8 assay. It is filed as cell-based. In a few lines:
(§2)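 Tel-c-KIT-transformed BaF3 lines (IL-3 independent) kept in RPMI 1640 with 10% FBS, 2% L-glutamine and pen/strep. Cells at 1.5 to 5 × 10^4 cells/mL mixed with graded compound and incubated 72 h at 37 °C, 5% CO2. Viability by CCK-8 absorbance at 450 nm, normalized to DMSO. GI50 from dose–response fit.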

Assay [3] relates to Mast/stem cell growth factor receptor Kit (Homo sapiens), P10721 [L576P]. The experiment in a line: Inhibition of TEL fused c-KIT L576P mutant (unknown origin) transfected in mouse BAF3 cells assessed as growth inhibition after 72 hrs by CCK8 assay. Type of assay: cell-based. In a few lines: as §2
Background: Tetrazolium assays rely on reduction of a dye to a coloured formazan, in cell work by metabolically active cells.

In assay [4] the test system is Mast/stem cell growth factor receptor Kit (Homo sapiens), P10721 [V559G]. The experiment in a line: Inhibition of TEL fused c-KIT V559G mutant (unknown origin) transfected in mouse BAF3 cells assessed as growth inhibition after 72 hrs by CCK8 assay. It is filed as cell-based. In a few lines: as §2
Assay [5] deals with GISTT1. The experiment in a line: Antiproliferative activity against human GISTT1 cells harboring c-KIT 560 to 578 deletion mutant incubated for 72 hrs by CCK8 assay. It is filed as functional. The conditions noted are these: GISTT1, 72 h. The essentials: as §1
Assay [6] in a line: Antiproliferative activity against human GIST5R cells harboring c-KIT 560 to 578 deletion/T670I double mutant incubated for 72 hrs by CCK8 assay. It is filed as functional. The essentials:
as §1

Assay [7] relates to Mast/stem cell growth factor receptor Kit (Homo sapiens), P10721 [UNDEFINED MUTATION]. The conditions noted are these: GISTT1, 1 uM.
The subject of assay [8] is Mast/stem cell growth factor receptor Kit (Homo sapiens), P10721 [V654A]. In words: Inhibition of TEL fused c-KIT V654A mutant (unknown origin) transfected in mouse BAF3 cells assessed as growth inhibition after 72 hrs by CCK8 assay. Type of assay: cell-based. The essentials: as §2
Assay [9] addresses Mast/stem cell growth factor receptor Kit (Homo sapiens, UniProt P10721). The experiment in a line: Inhibition of wild type TEL fused c-KIT (unknown origin) transfected in mouse BAF3 cells assessed as growth inhibition after 72 hrs by CCK8 assay. It is filed as cell-based. The conditions noted are these: baf3, 72 h. In a few lines:
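IL-3 independent BaF3 cells stably expressing tel-c-KIT wt or tel-c-KIT T670I, grown in RPMI 1640 with 10% FBS, 2% L-glutamine, 37 °C, 5% CO2. Suspension cells at 1.5 to 5 × 10^4 cells/mL mixed with serial compound dilutions and incubated 72 h. Viability read by CCK-8 absorbance at 450 nm, normalized to DMSO; GI50 from curve fit. Selectivity is wt GI50 over T670I GI50.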

Assay [10] relates to Mast/stem cell growth factor receptor Kit (Homo sapiens), P10721 [D820E]. In words: Inhibition of TEL fused c-KIT D820E mutant (unknown origin) transfected in mouse BAF3 cells assessed as growth inhibition after 72 hrs by CCK8 assay. Type of assay: cell-based. In a few lines: as §2
A short description of assay [11]: Antitumor activity against human GIST5R cells xenografted in nude mouse assessed as tumor weight at 100 mg/kg, po administered […] via gavage for 28 days (reference value: 0.59g). Type of assay: functional. In a few lines: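 Female nu/nu mice (5 weeks old) given subcutaneous right-flank GIST-5R cells in Matrigel. Dosing began at tumors of 200-400 mm3; randomized, 4 mice per group. Daily oral dosing (QD) at 25, 50 or 100 mg/kg in 0.5% methylcellulose/0.4% Tween80, or vehicle alone, for 28 days. Body weight and tumor volume, (W²×L)/2, measured daily; mean±SEM.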
(In general: In xenograft studies the graft and the host belong to different species.)

In assay [12] the test system is GISTT1. The experiment in a line: Antiproliferative activity against human GISTT1 cells harboring c-KIT 560 to 578 deletion/T670I double mutant incubated for 72 hrs by CCK8 assay. It is filed as functional. The conditions noted are these: GISTT1, 72 h. The essentials:
as §1

Assay [13] has as its system Mast/stem cell growth factor receptor Kit (Homo sapiens), P10721 [UNDEFINED MUTATION]. The conditions noted are these: GISTT1, 1 uM. This is another data set of the same source.
Assay [14] in a line: Antiproliferative activity against human GIST48B cells incubated for 72 hrs by CCK8 assay. Type of assay: functional. The essentials: as §1

As a reminder, the GI50 is the concentration at which growth is held to half of that of the control.

Sequence of Mast/stem cell growth factor receptor Kit (Homo sapiens), P10721 [UNDEFINED MUTATION] (P10721 whole entry, looked up, stated change not applied, the tested form may be a part): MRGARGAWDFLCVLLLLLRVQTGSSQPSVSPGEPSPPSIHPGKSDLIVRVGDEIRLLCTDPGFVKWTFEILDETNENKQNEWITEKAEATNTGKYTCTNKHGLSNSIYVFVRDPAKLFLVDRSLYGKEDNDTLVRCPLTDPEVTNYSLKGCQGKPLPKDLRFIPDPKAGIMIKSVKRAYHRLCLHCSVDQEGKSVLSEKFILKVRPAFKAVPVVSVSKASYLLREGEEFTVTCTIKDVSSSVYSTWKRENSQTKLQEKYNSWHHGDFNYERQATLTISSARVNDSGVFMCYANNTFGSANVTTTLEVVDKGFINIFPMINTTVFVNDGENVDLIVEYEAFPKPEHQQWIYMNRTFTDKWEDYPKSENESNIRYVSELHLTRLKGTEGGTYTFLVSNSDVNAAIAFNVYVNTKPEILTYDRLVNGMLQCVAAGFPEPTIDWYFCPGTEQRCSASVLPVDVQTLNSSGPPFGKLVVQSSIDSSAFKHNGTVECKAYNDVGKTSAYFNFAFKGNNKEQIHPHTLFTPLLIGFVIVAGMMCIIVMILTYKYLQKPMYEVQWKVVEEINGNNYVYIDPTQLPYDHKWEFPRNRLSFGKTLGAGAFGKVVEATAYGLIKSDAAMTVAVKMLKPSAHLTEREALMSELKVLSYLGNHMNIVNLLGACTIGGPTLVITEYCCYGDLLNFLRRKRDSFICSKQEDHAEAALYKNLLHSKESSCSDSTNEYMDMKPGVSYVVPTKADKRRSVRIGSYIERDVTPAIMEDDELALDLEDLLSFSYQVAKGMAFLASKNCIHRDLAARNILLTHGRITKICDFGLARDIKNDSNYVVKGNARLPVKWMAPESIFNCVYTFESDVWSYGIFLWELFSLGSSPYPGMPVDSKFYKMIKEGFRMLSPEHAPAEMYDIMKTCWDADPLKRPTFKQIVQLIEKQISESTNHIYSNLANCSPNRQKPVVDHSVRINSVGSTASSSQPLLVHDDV
Sequence of Mast/stem cell growth factor receptor Kit (Homo sapiens), P10721 [V559G] (P10721 whole entry V559G, the tested form may be a part): as the sequence (P10721 whole entry, looked up, stated change not applied, the tested form may be a part) above, with V559G counted along it
Sequence of Mast/stem cell growth factor receptor Kit (Homo sapiens), P10721 [V654A] (P10721 whole entry V654A, the tested form may be a part): as the sequence (P10721 whole entry, looked up, stated change not applied, the tested form may be a part) above, with V654A counted along it
Sequence of Mast/stem cell growth factor receptor Kit (Homo sapiens), P10721 [D820E] (P10721 whole entry D820E, the tested form may be a part): as the sequence (P10721 whole entry, looked up, stated change not applied, the tested form may be a part) above, with D820E counted along it
Sequence of Mast/stem cell growth factor receptor Kit (P10721 whole entry, the tested form may be a part): as the sequence (P10721 whole entry, looked up, stated change not applied, the tested form may be a part) above
Sequence of Mast/stem cell growth factor receptor Kit (Homo sapiens), P10721 [L576P] (P10721 whole entry L576P, the tested form may be a part): as the sequence (P10721 whole entry, looked up, stated change not applied, the tested form may be a part) above, with L576P counted along it
Sequence of Mast/stem cell growth factor receptor Kit (Homo sapiens), P10721 [V559A] (P10721 whole entry V559A, the tested form may be a part): as the sequence (P10721 whole entry, looked up, stated change not applied, the tested form may be a part) above, with V559A counted along it

Regarding `Cc1ccc(NC(=O)c2ccc(CN3CCN(C)CC3)cc2)cc1Nc1nccc(-c2cccnc2)n1` [IMATINIB], the GI50 in the assay on GIST882 is 58 nM; in assay [2], 5 nM; in assay [3], 115 nM; in [4], 1 nM; with GISTT1 [5], 26 nM; in assay [6] it was > 10000 nM. Also, the GI50 in [8] was 2300 nM; in assay [9], 364 nM; in assay [10], 267 nM; with GISTT1 [12], > 10000 nM; in [14], > 10000 nM. The inhibition result in assay [1], in [7] and in assay [13] was “inactive” in each case. Besides, the Activity in assay [11] is 0.41 g.
